Assay outcomes as filed in PubChem BioAssay.
MrgX1 PAM: positive allosteric modulators of MrgX1, primary screen, HEK293 cells, Fluo-4 calcium flux | FDSS; hits give high values | B-score at 10 µM | Mas-related G-protein coupled receptor member X1 (Homo sapiens), Q96LB2 | 0.63% of 310,000 active;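 active means plate-corrected calcium response at least 3 library SD above typical, normal starting fluorescence, not activating the receptor alone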;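 further: compound read alongside a low EC10 to EC30 dose of BAM8-22 agonist; peak minus trough fluorescence over baseline measured at the second addition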
Target sequence (Q96LB2 whole entry, looked up): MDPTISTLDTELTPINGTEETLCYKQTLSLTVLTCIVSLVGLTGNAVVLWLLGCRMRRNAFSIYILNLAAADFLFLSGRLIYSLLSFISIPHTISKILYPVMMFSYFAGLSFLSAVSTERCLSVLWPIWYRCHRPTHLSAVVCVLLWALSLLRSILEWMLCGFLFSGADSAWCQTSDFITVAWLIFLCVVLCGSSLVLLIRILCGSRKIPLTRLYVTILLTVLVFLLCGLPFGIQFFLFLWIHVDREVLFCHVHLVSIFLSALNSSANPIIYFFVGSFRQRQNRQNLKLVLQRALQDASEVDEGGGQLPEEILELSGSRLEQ
RGS4 inh: RGS4 inhibitors, primary screen, cell-based, HEK293 M3R inducible RGS4, calcium flux | Regulator of G-protein signaling 4 (Homo sapiens), P49798 | Fluo-4 calcium flux; hits give high values; triggered by carbachol at its EC20 | B-score at 10 µM | 0.45% of 310,000 active | AID 463165, 2010;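 active means B-score, a plate-corrected calcium signal, over three deviations above library mean, with baseline fluorescence within five deviations of library mean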;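 further: RGS4 expression induced by doxycycline in cells with stable M3 receptor; B-score is computed from the integrated fluorescence ratio over baseline after carbachol; higher B-score means a larger calcium signal and so more RGS4 inhibition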
MrgX1 antag: antagonists of human MrgX1 receptor, primary screen, HEK293 cells, Fluo-4 calcium flux; B-score at 10 µM; BAM8-22 antagonism; hits give low values; 1.3% of 310,000 active;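 active means calcium-response B-score plate-corrected more than 3 library SD below zero, starting fluorescence within 5 deviations, no agonist response on first addition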;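 further: peak minus trough fluorescence over baseline after final BAM8-22 challenge near maximal dose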
MrgX1 agonist: agonists of human MrgX1 receptor, primary screen, HEK293 cells, Fluo-4 calcium flux | Mas-related G-protein coupled receptor member X1 (Homo sapiens), Q96LB2 | Fluo-4 calcium fluorescence, agonist mode; hits give high values | B-score at 10 µM | 0.44% of 310,000 active;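 active means calcium response B-score plate-corrected fluorescence ratio at least 3 library SD, with starting fluorescence B-score inside 5 SD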
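Test system: HEK293 cells stably expressing human MrgX1 receptor; amount: 15,000 cells per well; doses: compound delivered in addition one of three; times: overnight plating before 1 h dye loading; detection: Fluo-4 NW calcium-flux fluorescence, kinetic read; read-out basis: B-scored fluorescence response ratio; controls: positive and negative controls per plate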
RGS4 act: RGS4 potentiators or activators, primary screen, cell-based, HEK293 M3R inducible RGS4, calcium flux; carbachol calcium flux Fluo4; hits give low values; B-score at 10 µM; 0.92% of 310,000 active;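 active means B-score of the integrated calcium signal more than 4 SD below the library mean, with starting fluorescence not abnormally high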;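 further: negative B-score means reduced calcium response which marks RGS4 activation or potentiation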
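Test system: HEK293 cells with stable M3R and inducible RGS4; also added: carbachol at ECmax as muscarinic agonist stimulus; schedule: dye loading 30 min 37 °C, buffer rest 30 min RT; technique: kinetic calcium fluorescence imaging with Fluo4-AM dye, 2 µM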
Numbers without * were called inactive. Compounds with a hit are over-represented: about 3.5% of the library has one in this group of screens.

For CC(=O)Oc1c(C)cc(Cl)cc1C(=O)Nc1ccc([N+](=O)[O-])cc1Cl the results were MrgX1 PAM inactive, RGS4 inh inactive, MrgX1 antag -4.97*, MrgX1 agonist inactive and RGS4 act inactive.
For O=c1cc(-c2ccccc2)c2cc(Cl)c(O)c(CN3CCOCC3)c2o1 the results were MrgX1 PAM 9.79*, RGS4 inh inactive, MrgX1 antag inactive, MrgX1 agonist inactive and RGS4 act inactive.
`Cc1ccc2cc(C3CC(c4ccco4)=NN3S(=O)(=O)c3ccccc3)c(Cl)nc2c1` (stereo not given) gave MrgX1 PAM inactive, RGS4 inh inactive, MrgX1 antag inactive, MrgX1 agonist 37.8* and RGS4 act inactive.
`CCCCC(CC)CN=C(N)NC(N)=NCCCCCCN=C(N)NC(N)=NCC(CC)CCCC` (stereo not given) gave MrgX1 PAM inactive, MrgX1 antag inactive and MrgX1 agonist 170*.
`O=C(NCc1cccc(Cl)c1)c1cccc(OC2CCN(C(=O)C3CC3)CC2)c1` gave MrgX1 PAM inactive, RGS4 inh inactive, MrgX1 antag -5.65*, MrgX1 agonist inactive and RGS4 act inactive.
For CCCCN(C)CCCNC(=O)C1CCC(CNS(=O)(=O)c2c(C)cc(C)cc2C)CC1 (stereo not given) the results were MrgX1 PAM inactive, RGS4 inh inactive, MrgX1 antag inactive, MrgX1 agonist inactive and RGS4 act inactive.
Cc1cc(C)nc(SCc2cnc(C)nc2N)n1 was read as MrgX1 PAM inactive, RGS4 inh inactive, MrgX1 antag inactive, MrgX1 agonist inactive and RGS4 act inactive.
`CC(=O)N1CCOc2ccc(S(=O)(=O)N3CCC(C(=O)Nc4cc(C)ccc4C)CC3)cc21` gave MrgX1 PAM inactive, RGS4 inh inactive, MrgX1 antag inactive, MrgX1 agonist inactive and RGS4 act inactive.
COc1ccc(C(=O)c2ccc(Cl)c([N+](=O)[O-])c2)cc1 was read as MrgX1 PAM 7*, RGS4 inh inactive, MrgX1 antag inactive, MrgX1 agonist inactive and RGS4 act inactive.
Screening CC1CC(C)CN(CCCNS(=O)(=O)c2cc(Br)cc3c2N(C(=O)C2CC2)CC3)C1 (stereo not given) returned MrgX1 PAM inactive, RGS4 inh inactive, MrgX1 antag inactive, MrgX1 agonist inactive and RGS4 act inactive.
`O=C(CNC(=O)c1ccc(Cl)c([N+](=O)[O-])c1)NCC1CCCO1` (stereo not given) gave MrgX1 PAM inactive, RGS4 inh inactive, MrgX1 antag inactive, MrgX1 agonist inactive and RGS4 act inactive.
`Cc1c(CCC(=O)NCCCCCC(=O)O)c(=O)oc2c(C)c3oc4c(c3cc12)CCCC4` gave MrgX1 PAM inactive, RGS4 inh inactive, MrgX1 antag inactive, MrgX1 agonist inactive and RGS4 act inactive.
For C=CCOc1ccc2c(OC)c3ccoc3nc2c1OC the results were MrgX1 PAM inactive, RGS4 inh inactive, MrgX1 antag inactive, MrgX1 agonist inactive and RGS4 act inactive.
`CCN(CC)CCNC(=O)CCc1c(C)nc2c(c(C)nn2-c2ccc(C)c(C)c2)c1C` gave MrgX1 PAM inactive, RGS4 inh inactive, MrgX1 antag inactive, MrgX1 agonist inactive and RGS4 act -7.05*.
`Cc1ccc(OCc2n[nH]c(=S)n2-c2ccc(Cl)cc2)cc1` gave MrgX1 PAM inactive, RGS4 inh inactive, MrgX1 antag inactive, MrgX1 agonist inactive and RGS4 act inactive.
Screening COc1ccccc1NC(=O)c1ccc(NC(=O)COC(=O)CCC2CCCC2)cc1 returned MrgX1 PAM inactive, RGS4 inh inactive, MrgX1 antag inactive, MrgX1 agonist inactive and RGS4 act inactive.
COC1(OC)C(/C=C/c2ccc(Cl)cc2)C(C#N)(C#N)C1(OC)OC (stereo not given) was read as MrgX1 PAM 8.51*, RGS4 inh inactive, MrgX1 antag inactive, MrgX1 agonist inactive and RGS4 act inactive.
